Measured values from ChEMBL document CHEMBL1144760, “Oxygenated cembranoids from a Formosan soft coral Sinularia gibberosa” (J Nat Prod, 2008).
The source made the active and inactive calls. The calls are words filed in the database; no cut-off is given here.

Legend:
HepG2 [1] = assay: Cytotoxicity against human HepG2 cells by MTT assay; type: functional, cell-based
MCF7 [2] = assay: Cytotoxicity against human MCF7 cells by MTT assay; type: functional, cell-based
[3] = Cytotoxicity against human MDA-MB-23 cells by MTT assay; type: functional, cell-based
A549 [4] = assay: Cytotoxicity against human A549 cells by MTT assay; type: functional, cell-based
HepG2 [5] = assay: Cytotoxicity against human HepG2 cells at 20 ug/mL by MTT assay; type: functional; conditions: read-out: GI
MCF7 [6] = assay: Cytotoxicity against human MCF7 cells at 20 ug/mL by MTT assay; type: functional; conditions: read-out: GI
RAW264.7 [7] = assay: Inhibition of LPS-induced iNOS expression in mouse RAW264.7 cells at 10 uM by immunoblot analysis relative to control; type: functional
Method in brief: (§1)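 Murine RAW 264.7 macrophages were grown in DMEM with 10% heat-inactivated FBS at 37 °C and 5% CO2. Test agent (10 µM) was added 5 min before LPS (0.01 µg/mL), followed by 16 h incubation. Lysates were cleared at 20000g, and equal protein was run on SDS-PAGE and PVDF. Blots used anti-iNOS or anti-COX-2 (1:1000, 180 min RT), ECL, and a β-actin reprobe. Densitometry was expressed relative to LPS-alone (100%), as mean ± SEM, n = 6.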

RAW264.7 [8] = assay: Inhibition of LPS-induced COX2 expression in mouse RAW264.7 cells at 10 uM by immunoblot analysis relative to control; type: functional; method in brief: as §1
A549 [9] = assay: Cytotoxicity against human A549 cells at 20 ug/mL by MTT assay; type: functional; conditions: read-out: GI
HepG2 [10] = assay: Cytotoxicity against human HepG2 cells at 0.5 ug/mL by MTT assay; type: functional; conditions: read-out: GI
MCF7 [11] = assay: Cytotoxicity against human MCF7 cells at 0.5 ug/mL by MTT assay; type: functional; conditions: read-out: GI
[12] = Cytotoxicity against human MDA-MB-23 cells at 0.5 ug/mL by MTT assay; type: functional; conditions: read-out: GI
A549 [13] = assay: Cytotoxicity against human A549 cells at 0.5 ug/mL by MTT assay; type: functional; conditions: read-out: GI

Row | Compound | IC50 (HepG2 [1]) | IC50 (MCF7 [2]) | IC50 [3] | IC50 (A549 [4]) | inhibition of growth at 20 µg/mL (HepG2 [5]) | inhibition of growth at 20 µg/mL (MCF7 [6]) | Activity (RAW264.7 [7]) | Activity (RAW264.7 [8]) | inhibition of growth at 20 µg/mL (A549 [9]) | iNOS protein level (% of LPS control) at 10 µM (RAW264.7 [7]) | COX-2 protein level (% of LPS control) at 10 µM (RAW264.7 [8]) | inhibition of growth at 0.5 µg/mL (HepG2 [10]) | inhibition of growth at 0.5 µg/mL (MCF7 [11]) | inhibition of growth at 0.5 µg/mL [12] | inhibition of growth at 0.5 µg/mL (A549 [13])
1 | CC(=O)O[C@H]1/C=C(C(C)C)\C=C\[C@@](C)(O)CC/C=C(\C)CC[C@@H]2O[C@@]12C (relative stereo) [GIBBEROSENE D] | > 20 µg/mL | > 20 µg/mL | > 20 µg/mL | > 20 µg/mL | – | – | – | – | – | – | – | – | – | – | –
2 | CC(=O)O[C@H]1C2=C(C(C)C)C=C(O2)[C@@H](C)CC/C=C(\C)CC[C@@H]2O[C@]21C (relative stereo) [GIBBEROSENE A] | > 20 µg/mL | > 20 µg/mL | > 20 µg/mL | > 20 µg/mL | < 20% | 41.3% | – | – | – | – | – | – | – | – | –
3 | CC(=O)O[C@H]1C/C(C(C)C)=C/C=C(/C)CC/C=C(\C)CC[C@@H]2O[C@@]12C (relative stereo) [GIBBEROSENE B] | > 20 µg/mL | > 20 µg/mL | > 20 µg/mL | > 20 µg/mL | 24% | 21.5% | inactive | inactive | – | – | – | – | – | – | –
4 | CC(=O)O[C@@H]1/C(C)=C/C[C@H](O)/C(C)=C/CC/C(C)=C\C=C(/C(C)C)[C@H]1OC(C)=O (relative stereo) [GIBBEROSENE E] | > 20 µg/mL | > 20 µg/mL | > 20 µg/mL | > 20 µg/mL | 31.3% | 21% | – | – | 25.8% | – | – | – | – | – | –
5 | C/C1=C/C=C(\C(C)C)[C@@H](O)C[C@]2(C)O[C@@H]2CC/C(C)=C/CC1 | > 20 µg/mL | > 20 µg/mL | > 20 µg/mL | > 20 µg/mL | 45.5% | 33.4% | – | – | 27.2% | 76.2% | 54% | – | – | – | –
6 | CC(=O)O[C@@H]1/C(C)=C/CC/C(C)=C/[C@H](O)C/C(C)=C\C=C(/C(C)C)[C@H]1OC(C)=O (relative stereo) [GIBBEROSENE F] | > 20 µg/mL | > 20 µg/mL | > 20 µg/mL | > 20 µg/mL | – | – | – | – | – | – | – | – | – | – | –
7 | COc1cccc2c1C(=O)c1c(O)c3c(c(O)c1C2=O)C[C@@](O)(C(=O)CO)C[C@@H]3O[C@H]1C[C@H](N)[C@H](O)[C@H](C)O1 [DOXORUBICIN] | – | – | – | – | – | – | – | – | – | – | – | 66.9% | 51.6% | 66.6% | 73.2%
8 | C/C1=C/C=C(\C(C)C)CC/C(C)=C/C(O)C/C(C)=C/CC1 (stereo unspecified) [GIBBEROSENE G] | > 20 µg/mL | > 20 µg/mL | > 20 µg/mL | > 20 µg/mL | 23.3% | – | – | – | – | – | – | – | – | – | –
9 | C/C1=C\CC[C@]2(C)O[C@H]2/C=C(\C(C)C)C[C@H](O)[C@]2(C)O[C@H]2CC1 (relative stereo) [GIBBEROSENE C] | > 20 µg/mL | > 20 µg/mL | > 20 µg/mL | > 20 µg/mL | – | – | – | – | – | – | – | – | – | – | –
